In one series the test system is Aspergillus niger. Put plainly: Antimicrobial activity against Aspergillus niger after 7 days by tube dilution method. In kind it is functional. The following applies: 168 h. The method, boiled down: (§1)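 Tube dilution in DMSO (stock 100 mg/ml) with serial dilutions; incubation 37 °C for 48 h for C. albicans (other organisms' times truncated in text). MIC read as lowest concentration inhibiting visible growth. Norfloxacin (bacteria) and fluconazole (fungi) as reference drugs.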

A further series relates to Staphylococcus aureus. Put plainly: Antimicrobial activity against Staphylococcus aureus after 24 hrs by tube dilution method. The series is classed as functional. The method, boiled down: as §1
The next series deals with Bacillus subtilis. Put plainly: Antimicrobial activity against Bacillus subtilis after 24 hrs by tube dilution method. The series is classed as functional. A digest of the protocol: as §1
In a further series the test system is Escherichia coli. Put plainly: Antimicrobial activity against Escherichia coli after 24 hrs by tube dilution method. In kind it is functional. The method, boiled down: as §1
For the next series, the system named is Candida albicans. Kind of series: Antimicrobial activity against Candida albicans after 48 hrs by tube dilution method. The series is classed as functional. A digest of the protocol: as §1
Series [1] concerns Vesicular stomatitis virus. Kind of series: Antiviral activity against VSV infected in human HeLa cells assessed as reduction in virus-induced cytopathogenicity after 3 days. The series is classed as functional, organism-based. Conditions: 72 h.
Series [2] has as its system Coxsackievirus B4. Put plainly: Antiviral activity against Coxsackievirus B4 infected in human HeLa cells assessed as reduction in virus-induced cytopathogenicity after 3 days. The following applies: Enterovirus B, 72 h. In kind it is functional, organism-based.
The next series concerns Punta Toro virus. Put plainly: Antiviral activity against Punta Toro virus infected in african green monkey Vero cells assessed as reduction in virus-induced cytopathogenicity after 3 days. Conditions: 72 h. The series is classed as functional, organism-based.
Series [3] concerns Coxsackievirus B4. Kind of series: Antiviral activity against Coxsackievirus B4 infected in african green monkey Vero cells assessed as reduction in virus-induced cytopathogenicity after 3 days. In kind it is functional, organism-based. The following applies: Enterovirus B, 72 h.
A further series has as its system Human respirovirus 3. Kind of series: Antiviral activity against Parainfluenza-3 virus infected in african green monkey Vero cells assessed as reduction in virus-induced cytopathogenicity after 3 days. The series is classed as functional, organism-based. The following applies: Human respirovirus 3, Vero, 72 h.
Another series has as its system Sindbis virus. Kind of series: Antiviral activity against Sindbis virus infected in african green monkey Vero cells assessed as reduction in virus-induced cytopathogenicity after 3 days. The series is classed as functional, organism-based. Conditions: 72 h.
Series [4] relates to Respiratory syncytial virus. Put plainly: Antiviral activity against RSV infected in human HeLa cells assessed as reduction in virus-induced cytopathogenicity after 3 days. Conditions: 72 h. The series is classed as functional, organism-based.
The subject of series [5] is Mammalian orthoreovirus 1. Kind of series: Antiviral activity against Reovirus 1 infected in african green monkey Vero cells assessed as reduction in virus-induced cytopathogenicity after 3 days. In kind it is functional, organism-based. The following applies: Mammalian orthoreovirus 1, Vero, 72 h.
Series [6] in a line: Cytotoxicity against african green monkey Vero cells assessed as alteration in cell morphology. The series is classed as cell-based. Conditions: chlorocebus sabaeus. The method, boiled down: (§2)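 Uninfected cell cultures tested in parallel with the CPE-reduction antiviral assay; cells grown to confluency, then serial compound dilutions added and incubated at 37 °C (3 days in the parallel antiviral set-up). Read-out is microscopic examination of morphology; value is the minimum cytotoxic concentration, the lowest causing a microscopically detectable alteration of normal cell morphology.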

Series [7] is described as follows: Cytotoxicity against human HeLa cells assessed as alteration in cell morphology. The series is classed as cell-based. A digest of the protocol: as §2
Series [8] relates to Human alphaherpesvirus 1. Kind of series: Antiviral activity against HSV1 KOS infected in human HEL cells assessed as reduction in virus-induced cytopathogenicity after 3 days. In kind it is functional, organism-based. The following applies: Human alphaherpesvirus 1, KOS, 72 h.
Another series concerns Human alphaherpesvirus 2. Kind of series: Antiviral activity against HSV2 G infected in human HEL cells assessed as reduction in virus-induced cytopathogenicity after 3 days. The series is classed as functional, organism-based. The following applies: Human alphaherpesvirus 2, strain G, 72 h.
For series [9], the system named is Human alphaherpesvirus 1. Kind of series: Antiviral activity against thymidine kinase-deficient acyclovir-resistant HSV1 KOS infected in human HEL cells assessed as reduction in virus-induced cytopathogenicity after 3 days. The series is classed as functional, organism-based. Conditions: Human alphaherpesvirus 1, KOS, 72 h.
Series [10] can be described thus: Cytotoxicity against human HEL cells assessed as alteration in cell morphology. In kind it is cell-based. The method, boiled down: as §2
The subject of series [11] is Vesicular stomatitis virus. Put plainly: Antiviral activity against VSV infected in human HEL cells assessed as reduction in virus-induced cytopathogenicity after 3 days. The following applies: 72 h. In kind it is functional, organism-based.

Converted amounts (≈) assume the structure as drawn.

In the case of `Clc1ccccc1-c1ncc[nH]1`, the values for the MFC against Aspergillus niger and in the series with Candida albicans were 280 µM (≈ 50 µg/mL) and 561 µM (≈ 100 µg/mL), respectively. Also, the minimum inhibitory concentration (MIC) in the series with Aspergillus niger was 35 µM (≈ 6.25 µg/mL); in the series on Staphylococcus aureus, 35 µM (≈ 6.25 µg/mL); in the series on Bacillus subtilis, 702 µM (≈ 125 µg/mL); against Escherichia coli, 702 µM (≈ 125 µg/mL); with Candida albicans, 702 µM (≈ 125 µg/mL). Besides, the minimal bactericidal concentration (MBC) in the series on Staphylococcus aureus, against Bacillus subtilis and in the series with Escherichia coli was 561 µM (≈ 100 µg/mL) each time.
As for `O=[N+]([O-])c1ccc(-c2ncc[nH]2)cc1`, the MFC in the series on Aspergillus niger and in the series with Candida albicans was 264 µM (≈ 49.9 µg/mL) each time. In addition, the MIC against Aspergillus niger was 33 µM (≈ 6.24 µg/mL); against Staphylococcus aureus it was 4 µM (≈ 0.757 µg/mL); against Bacillus subtilis it was 16 µM (≈ 3.03 µg/mL); with Escherichia coli it was 4 µM (≈ 0.757 µg/mL); with Candida albicans it was 33 µM (≈ 6.24 µg/mL). Further, the MBC against Staphylococcus aureus is 33 µM (≈ 6.24 µg/mL); with Bacillus subtilis, 132 µM (≈ 25 µg/mL); against Escherichia coli, 33 µM (≈ 6.24 µg/mL).
`O=C(O)c1ccccc1-c1ncc[nH]1`: the results for the minimum fungicidal concentration (MFC) with Aspergillus niger and against Candida albicans were 265 µM (≈ 49.9 µg/mL) and 526 µM (≈ 99 µg/mL), respectively. For the same compound, the minimum inhibitory concentration (MIC) was 33 µM (≈ 6.21 µg/mL) in the series on Aspergillus niger; 4 µM (≈ 0.753 µg/mL) with Staphylococcus aureus; 4 µM (≈ 0.753 µg/mL) against Bacillus subtilis; 4 µM (≈ 0.753 µg/mL) in the series with Escherichia coli; 66 µM (≈ 12.4 µg/mL) against Candida albicans. For the same compound, the MBC was 531 µM (≈ 99.9 µg/mL) with Staphylococcus aureus, 33 µM (≈ 6.21 µg/mL) in the series on Bacillus subtilis and 265 µM (≈ 49.9 µg/mL) against Escherichia coli.
`c1ccc(-c2ncc[nH]2)cc1` [2-PHENYLIMIDAZOLE]: the MFC against Aspergillus niger is 694 µM (≈ 100 µg/mL); in the series on Candida albicans, 347 µM (≈ 50 µg/mL). The minimum inhibitory concentration (MIC) against Aspergillus niger was 86 µM (≈ 12.4 µg/mL); against Staphylococcus aureus it was 5 µM (≈ 0.721 µg/mL); in the series on Bacillus subtilis, 5 µM (≈ 0.721 µg/mL); against Escherichia coli, 5 µM (≈ 0.721 µg/mL); against Candida albicans, 43 µM (≈ 6.2 µg/mL). For the same compound, the MBC against Staphylococcus aureus, against Bacillus subtilis and in the series with Escherichia coli was 43 µM (≈ 6.2 µg/mL) in each case.
Regarding `Nc1ncnc2c1ncn2C[C@H](O)CO` [(S)-DHPA], the EC50 (in [1]; in the series on Coxsackievirus B4 [2]; in the series on Punta Toro virus; in the series on Coxsackievirus B4 [3]; in the series on Human respirovirus 3; in the series on Sindbis virus) was more than 250 µg/mL in each case. Also, the EC50 in [4] and in [5] was more than 250 µg/mL each time. Moreover, the MCC in [6] and in series [7] was more than 250 µg/mL in each case.
In the case of `CCn1cc(C(=O)O)c(=O)c2cc(F)c(N3CCNCC3)cc21` [NORFLOXACIN], the MBC in the series on Staphylococcus aureus, with Bacillus subtilis and against Escherichia coli was 19 µM (≈ 6.07 µg/mL) each time. Also, the MIC against Staphylococcus aureus, in the series with Bacillus subtilis and in the series on Escherichia coli was 2 µM (≈ 0.639 µg/mL) in each case.
In the case of `OC(Cn1cncn1)(Cn1cncn1)c1ccc(F)cc1F` [FLUCONAZOLE], in the series on Aspergillus niger, the MFC came to 40 µM (≈ 12.3 µg/mL) and the MIC worked out at 1 µM (≈ 0.306 µg/mL). In the series with Candida albicans, this compound yielded a minimum fungicidal concentration (MFC) of 40 µM (≈ 12.3 µg/mL) and an MIC of 1 µM (≈ 0.306 µg/mL).
In the case of `O=c1[nH]c(=O)n([C@H]2C[C@H](O)[C@@H](CO)O2)cc1/C=C/Br` [BRIVUDINE], the EC50 was 0.04 µg/mL (≈ 0.12 µM) in the series on Human alphaherpesvirus 1 [8], 29 µg/mL (≈ 87.1 µM) with Human alphaherpesvirus 2, 96 µg/mL (≈ 288 µM) with Human alphaherpesvirus 1 [9] and more than 250 µg/mL in series [11]. Besides, the MCC in [10] is more than 250 µg/mL.
On to `Nc1nc2c(ncn2COC(CO)CO)c(=O)[nH]1` [GANCICLOVIR], for which the concentration giving a half-maximal response (EC50) in the series on Human alphaherpesvirus 1 [8] is 0.06 µg/mL (≈ 0.235 µM); with Human alphaherpesvirus 2 it was 0.06 µg/mL (≈ 0.235 µM); in the series on Human alphaherpesvirus 1 [9], 1 µg/mL (≈ 3.92 µM); in [11], more than 100 µg/mL. Also, the MCC in series [10] is more than 100 µg/mL.
